This is a sample that favours compounds with a hit; in the whole collection about 1.2% have one here.
Diaphorase act – diaphorase activation or chemical reduction counter-screen; Diaphorase/resazurin coupled assay, resorufin fluorescence, 16 min; active compounds read high; 1 = vehicle wells, 0 = NADH-free wells; activation factor at 20 µM; 0.005% of 190,000 active; AID 1229;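 active = diaphorase activity raised at least twofold by the compound at 20 µM; inactive = activation factor below 2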
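Material: purified diaphorase enzyme from Clostridium kluyveri / Medium: HEPES pH 7.4 buffer with MgCl2 and Tween 20 / Schedule: enzyme reaction of 16 min at room temperature / Measured by: resorufin fluorescence, excitation 544 nm, emission 590 nm / Evaluation: rise in resorufin formation, marking diaphorase activation or chemical reduction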
Diaph inh CS – diaphorase inhibition or chemical oxidation counter-screen; 0.69% of 190,000 active; AID 1217; inhibition, % at 20 µM; diaphorase resazurin-to-resorufin fluorescence, NADH, 16 min; bacterial (C. kluyveri) enzyme, not human;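 active = primary screen inhibition at 20 µM above a set limit, cut at about 50% in these data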;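 also: plate controls were DMSO with full reaction for no effect and wells lacking NADH for full effect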
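Test system: bacterial diaphorase enzyme (C. kluyveri); Quantity: 0.14 U/mL diaphorase, enzyme working solution; Times: reaction incubation of 16 min at room temperature; Measured by: fluorescence of resorufin formed from resazurin, Ex 544/Em 590 nm; Benchmarks: positive control minus NADH, DMSO neutral control.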
HKDC1 inh – blocks human hexokinase HKDC1 activity | 0.16% of 340,000 active | AID 493160 | inhibition, % at 20 µM | recombinant HKDC1, G6PDH/diaphorase resazurin coupled fluorescence | Q2TB90;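 active = inhibition above about 35% when tested at 20 µM, limit read from the data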;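 also: plate controls were DMSO wells with enzyme for no effect and DMSO wells lacking enzyme for full effect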
Target sequence (Q2TB90 whole entry, looked up): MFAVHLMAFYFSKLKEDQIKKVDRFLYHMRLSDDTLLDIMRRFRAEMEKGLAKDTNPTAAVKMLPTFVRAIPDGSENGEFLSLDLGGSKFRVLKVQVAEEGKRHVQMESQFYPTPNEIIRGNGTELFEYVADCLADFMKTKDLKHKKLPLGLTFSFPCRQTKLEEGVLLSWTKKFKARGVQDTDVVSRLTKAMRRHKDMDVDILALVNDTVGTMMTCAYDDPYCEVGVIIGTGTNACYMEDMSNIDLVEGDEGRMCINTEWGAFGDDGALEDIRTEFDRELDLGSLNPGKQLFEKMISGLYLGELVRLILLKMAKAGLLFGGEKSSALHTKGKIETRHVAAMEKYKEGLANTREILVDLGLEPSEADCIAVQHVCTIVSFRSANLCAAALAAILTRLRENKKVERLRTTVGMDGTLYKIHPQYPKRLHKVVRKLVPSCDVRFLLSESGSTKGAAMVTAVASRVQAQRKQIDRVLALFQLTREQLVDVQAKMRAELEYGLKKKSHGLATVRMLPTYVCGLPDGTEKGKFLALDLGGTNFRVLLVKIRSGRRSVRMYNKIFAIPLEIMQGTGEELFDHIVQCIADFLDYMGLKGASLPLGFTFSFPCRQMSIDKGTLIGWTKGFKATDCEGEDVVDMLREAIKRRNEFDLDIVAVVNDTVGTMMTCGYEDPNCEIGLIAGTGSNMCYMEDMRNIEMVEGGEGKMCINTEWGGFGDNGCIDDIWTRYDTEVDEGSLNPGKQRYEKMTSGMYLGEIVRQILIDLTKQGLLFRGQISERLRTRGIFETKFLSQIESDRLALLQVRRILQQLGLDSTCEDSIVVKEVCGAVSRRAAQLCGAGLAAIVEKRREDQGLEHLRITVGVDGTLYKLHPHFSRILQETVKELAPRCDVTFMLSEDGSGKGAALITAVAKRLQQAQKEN
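Test system: Recombinant HKDC1 (HK5) hexokinase enzyme, produced in-house | Input: HKDC1 at 5 µg/mL | Buffer or medium: Tris pH 8.0 buffer with MgCl2, Tween-20, BSA, BME | Schedule: 90 min reaction incubation at room temperature, dark | Technique: Resazurin-to-resorufin fluorescence via G6PDH and diaphorase coupling, 525/613 nm | Controls: DMSO wells with and without enzyme mix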
G6PDH counter – inhibits Leuconostoc G6PDH, flagging false hits in G6PDH-based assays; Purified L. mesenteroides G6PDH, diaphorase/resazurin coupled fluorescence, 45 min; inhibition, % at 5 µM; AID 1020; 0.12% of 200,000 active; in the data active = inhibition above about 50%
PfG6PD inh – PfG6PD (Plasmodium falciparum) enzyme inhibition; PfGluPho enzyme, NADPH resazurin-diaphorase fluorescence; inhibition, % at 20 µM; 0.78% of 350,000 active;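 active = inhibition reaching at least a set limit at 20 µM in the primary screen, cut at about 59% in these data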;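 also: 0% = DMSO wells with substrate and 100% = DMSO wells lacking glucose-6-phosphate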
PfGluPho conf – PfG6PD inhibition, single-dose confirmed; inhibition, % at 20 µM; shares compounds with PfG6PD inh; recombinant PfGluPho, NADPH-diaphorase-resazurin fluorescence; 34% of 2,400 active; AID 504753;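 active = inhibition of at least 50% at 20 µM in any single replicate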;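 also: 0% = DMSO with substrate and 100% = DMSO lacking glucose-6-phosphate substrate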
Diaphorase 10uM – diaphorase inhibition or oxidation at 10 uM NADPH | inhibition, % at 20 µM | AID 504862 | 39% of 820 active | shares compounds with PfG6PD inh | diaphorase-coupled resazurin reduction, fluorescence, NADPH 10 uM;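 active = average inhibition reaching 50% or more with the compound at 20 µM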;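 also: resorufin red fluorescence formed as diaphorase reduces resazurin using NADPH; 0% = DMSO with enzyme and 100% = DMSO without enzyme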
Diaphorase 30uM – counter-screen for P. falciparum G6PD inhibitors: diaphorase inhibitors, oxidizers | inhibition, % at 20 µM | 29% of 820 active | AID 504863 | Diaphorase/resazurin coupled assay, resorufin fluorescence, 30 uM NADPH | shares compounds with PfG6PD inh;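 active = inhibition averaging 50% or more, tested at 20 µM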;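 also: 0% = DMSO with enzyme and 100% = DMSO wells lacking diaphorase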
The depositor's hits bear a star; · = no result shown.

SMILES	Diaphorase act	Diaph inh CS	HKDC1 inh	G6PDH counter	PfG6PD inh	PfGluPho conf	others
CC(NC(=O)C(=O)NCCN1CCN(C(=O)c2ccccc2Br)CC1)c1ccccc1 (stereo unspecified)	·	·	-5	·	6	·
COc1ccc(/C(C)=N/NS(=O)(=O)c2cc(C)ccc2C)c(OC)c1	0.9	14	15	3	-5	·
CSC1SCC2C(=O)N(C)C(C(C)C)C(=O)OCC(NC(=O)c3cnc4ccccc4n3)C(=O)NC(C)C(=O)N(C)C1C(=O)N(C)C(C(C)C)C(=O)OCC(NC(=O)c1cnc3ccccc3n1)C(=O)NC(C)C(=O)N2C (stereo unspecified)	·	·	14	·	59*	8
Oc1ccc(NCc2ccc(OCc3ccccc3)cc2)cc1	·	·	10	·	66*	26
N#CCCN(C(=O)COC(=O)c1cc(S(=O)(=O)N2CCOCC2)ccc1Cl)c1ccc(F)cc1	·	·	0	·	-1	·
O=C(Nc1nc2ccccc2n1CCN1CCOCC1)c1ccc(Cl)cc1	·	·	-14	·	68*	43
CCCCN1C(=O)C(NC(C)=O)c2cc(Br)ccc21 (stereo unspecified)	0.9	8	-3	2	0	·
CN1CCc2c(C#N)c(N3CCCCC3)nc(NCc3ccccc3)c2C1	0.8	17	12	23	3	·
Cc1cc(=O)oc2cc(OCc3ccc(C(=O)OCC(=O)Nc4ccc(N(C)C)cc4)cc3)ccc12	1.1	-11	-3	5	-11	·
COc1cccc(CNCCO)c1OCc1ccc(Cl)cc1	0.9	8	-10	-3	2	·
C[C@H](CO)N1C[C@H](C)[C@@H](CN(C)S(=O)(=O)c2ccc(F)cc2)Oc2ccc(NC(=O)C3CC3)cc2C1=O	·	·	-4	·	1	·
Cc1ccc(N(CC(=O)N/N=C/c2cccs2)S(C)(=O)=O)cc1Cl	1	1	4	5	106*	75*	Diaphorase 10uM=70*;Diaphorase 30uM=65*
CC(C)(C)NC(=O)C(c1c[nH]c2ccccc12)N(C(=O)Cn1nnc(-c2ccc(F)cc2)n1)c1cccc(O)c1 (stereo unspecified)	0.7	26	-7	8	19	·
O=C1C=CC(=O)N1c1ccc(O)cc1	·	·	-3	·	22	·
O=C(C1CCCCC1)N1C[C@H](O)[C@@H](n2cc(C3CC3)nn2)C[C@@H]1c1ccccc1	·	·	·	·	5	·
C/C(=N\Nc1ccc(Cl)cc1)c1ccncc1	·	·	-3	·	55	·
COc1ccc(-c2cc(N)n(S(=O)(=O)Cc3ccccc3)n2)c(OC)c1	0.9	12	-2	0	35	·
O=C(/C=C/c1ccccc1)NC(NC(=S)Nc1ccc(Cl)cc1Cl)C(Cl)(Cl)Cl (stereo unspecified)	0.8	20	-6	-8	62*	21
COc1ccccc1-n1c(=S)[nH]c2c(sc(=S)n2-c2ccccc2)c1=O	0.7	28	-6	-2	63*	12
O=C1c2cccc3c(N4CCCCC4)ccc(c23)C(=O)N1c1ccc(O)cc1	0.8	15	-5	6	6	·
CCOc1ccccc1-n1c(=S)sc2c(=O)n(-c3ccccc3)c(=S)[nH]c21	0.7	27	-1	9	73*	-5
O=C(c1ccc(-c2ccc([N+](=O)[O-])cc2)o1)N1CCN(S(=O)(=O)c2cccs2)CC1	·	·	-1	·	22	·
Cc1c(C(=O)c2ccc(F)cc2F)c2ccccn2c1CCC#N	·	·	20	·	94*	17
C=C(CN(C)C)C(=O)c1cc(C)ccc1C	·	·	6	·	79*	47
CCCCn1c(SCC(=O)c2ccc3c(c2)NC(=O)CO3)nc2cc(S(N)(=O)=O)ccc21	0.8	21	9	13	61*	28
SMILES	Diaphorase act	Diaph inh CS	HKDC1 inh	G6PDH counter	PfG6PD inh	PfGluPho conf	others
CCCCN1C[C@H](C)[C@@H](CC(=O)NCc2ccccc2)C1=O	·	·	-7	·	13	·
O=C(Nc1ccc(SC(F)F)cc1)C12CCC(CC1)C2	0.8	21	-7	-6	72*	18
COc1ccccc1-n1c(=S)[nH]c2c(sc(=S)n2-c2ccccc2C)c1=O	0.9	12	-2	5	72*	23
O=c1c(Cc2ccc(F)cc2)c(O)ccn1CCCN1CCOCC1	0.9	9	3	10	-3	·
CCCC(=O)Nc1sc(Cc2ccccc2)c(C)c1C(N)=O	0.7	26	-27	19	59*	25
COc1ccccc1/C=N/NC(=O)CSc1ccc2ccccc2n1	·	·	3	·	119*	85*	Diaphorase 10uM=97*;Diaphorase 30uM=86*
C#CCOCCOCCOCCNc1nc(N2CCN(C(=O)CCCCCCCCCCNC(=O)[C@H](CCCCN)n3cc(CCO)nn3)CC2)nc(N2CCN(C(=O)CCCCCCCCCCNC(=O)[C@H](CCCCN)n3cc(C[C@@H](C)CC)nn3)CC2)n1	·	·	3	·	77*	12
Cc1ccc(Nc2nc(-c3ccc(S(=O)(=O)N4CCOCC4)cc3)cs2)cc1	·	·	-8	·	59	42
Cc1ccc(NC(=S)N(CCCN2CCOCC2)Cc2cccnc2)cc1C	0.9	9	-2	-1	-8	·
COc1ccc(C2CC(O)(c3ccccc3)Oc3cc(OC)c(OC)c(OC)c32)cc1 (stereo unspecified)	·	·	16	·	40	·
COc1cc(C(=O)N[C@H](C(=O)OCC(=O)NC2CCCCCC2)C(C)C)cc(OC)c1OC	·	·	4	·	18	·
Cn1nccc1C(=O)N1CCN(c2cccc(C(F)(F)F)c2)CC1	·	·	-3	·	1	·
O=S(=O)(Cc1ccccc1)N(O)c1ccccc1	·	·	0	·	86*	84*	Diaphorase 10uM=74*;Diaphorase 30uM=53*
O=C(c1cc(-c2ccc(Cl)cc2)n(-c2cc(Cl)ccc2Cl)n1)N1CCOCC1	0.9	14	2	0	78*	35
O=S(=O)(Oc1ccccc1/C=N/n1cnnc1)c1ccccc1	0.8	20	-5	-1	96*	81*	Diaphorase 10uM=81*;Diaphorase 30uM=63*
N=c1ncn(C2OC(CO)C(O)C2O)c2nc(Br)[nH]c12 (stereo unspecified)	·	·	·	·	10	·
Cc1ccc(Cc2c(-c3ccc(C)cc3)nc3ccc(Cl)cn23)cc1	·	·	·	·	77*	-10
Clc1ccccc1-c1nn2c(COc3ccccc3)nnc2s1	0.9	10	3	0	-14	·
COC(=O)c1c(-c2cccnc2)csc1NC(=O)c1cc(C)on1	0.8	19	1	-40	62*	16

Bioassay records as filed in PubChem.
